Experimental data collected from several papers.
Lines come from different studies, so protocols differ.
Target: Protein-tyrosine kinase 6 (PTK6, Homo sapiens, UniProt Q13882)

With `Cc1nn(C)cc1-c1nc2c(N3CCN(Cc4ccc(Cl)cc4)CC3)c(Cl)cnc2[nH]1` the remaining binding was 96% (binding; competition with immobilised ligand; 1 µM).
`CC(C)(C)c1cc(C=C(C#N)C#N)cc(Br)c1O` gave a remaining activity of 91.4% (enzyme activity; inhibitor; 0.5 µM).
`Cn1cncc1[C@@](O)(COc1ccc(C#N)cc1-c1ccc(OC(F)(F)F)cc1)c1ccc(C#N)cc1` gave a remaining binding of 100% (cell-free assay; competition with immobilised ligand; 1 µM).
With `Cn1cc(-c2cc(F)cc(N3CCn4c(cc5c4CCCC5)C3=O)c2CO)cc(Nc2ccc(N3CCN(C4COC4)CC3)cn2)c1=O` the inhibition was 10% (enzyme activity; inhibitor; 0.1 µM).
The inhibition of `C#Cc1n[nH]c2c(-c3cn([C@@H](C)c4ccccc4)c(=O)[nH]c3=O)cc(F)cc12` is reported as 9.4% (enzyme activity; inhibitor; 0.1 µM).
`COc1cc(Nc2ncc(F)c(Nc3ccc4c(n3)NC(=O)C(C)(C)O4)n2)cc(OC)c1OC` gave an inhibition of 82% (binding; 10 µM).
For `O=c1[nH]c2ccccc2n1C1CCN(Cc2ccc(-c3[nH]c4cc5ncnc5cc4nc3-c3ccccc3)cc2)CC1`, the remaining signal was 91.1% (cell-free assay; 0.5 µM).
`C#Cc1n[nH]c2c(-c3cn([C@@H](C)c4ccccn4)c(=O)[nH]c3=O)cc(F)cc12` gave an inhibition of 5.5% (enzyme activity; inhibitor; 0.1 µM).
The inhibition of `Cn1cc(-c2cccc(N3CCc4c(sc5c4CC(C)(C)C5)C3=O)c2CO)cc(Nc2ccncn2)c1=O` is reported as 1% (enzyme activity; inhibitor; 1 µM).
For `COc1ncccc1-c1cnn2ccc(N3CCN(C(=O)OC(C)C)CC3)nc12`, the remaining binding was 61% (binding; competition with immobilised ligand; 1 µM).
